The target in this assay is T1, Accessory gene regulator protein A (Staphylococcus aureus) (UniProt P0A0I7).
T1 sequence (whole entry): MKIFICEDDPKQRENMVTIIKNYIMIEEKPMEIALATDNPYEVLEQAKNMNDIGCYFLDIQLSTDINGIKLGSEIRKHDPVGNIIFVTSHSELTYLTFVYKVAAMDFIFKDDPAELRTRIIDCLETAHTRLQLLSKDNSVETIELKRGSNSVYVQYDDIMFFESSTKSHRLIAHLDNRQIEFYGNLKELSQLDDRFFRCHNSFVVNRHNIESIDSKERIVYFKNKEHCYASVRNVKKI
As to the kind of experiment: Inhibition of AGR quorum sensing system-mediated delta toxin production in methicillin-resistant Staphylococcus aureus AH2759 incubated for 15 hrs by Western blotting analysis. The method, boiled down: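 Cultures from the agr P3-lux plate were pooled and filtered (0.22 μm). Medium (2.5 μL) was run on 15% SDS-PAGE and transferred to PVDF. Blots were blocked overnight at 4 °C in milk/BSA in TBST, then probed 1 h at rt with rabbit anti-delta toxin (1:2000) and HRP anti-rabbit (1:10 000). Detection was chemiluminescence on X-ray film. AIP-2-treated cultures were included.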

Positions of bridges follow the written chain, without caps; N, C: chain ends. Residues, ends and D or L forms follow the SMILES beside them.

For the compound `CC(C)C[C@@H]1NC(=O)[C@H](CO)NC(=O)[C@H](CO)NC(=O)[C@@H](NC(=O)[C@H](C)NC(=O)[C@H](CC(N)=O)NC(=O)[C@@H](NC(=O)CN)C(C)C)CSC(=O)[C@H](Cc2ccccc2)NC1=O` (H-GVNACSSLF; thioester 5-C), the inhibition entry is “Dose-dependent effect”.
On to `O=C1c2cc(O)cc(O)c2C(=O)c2c(O)cc(CO)cc21`, for which the inhibition entry was “Dose-dependent effect”.
In the case of `O=C(O)c1cc(O)c2c(c1)C(=O)c1cc(O)c(O)c(O)c1C2=O`, the inhibition result is “Dose-dependent effect”.
`CC(=O)C(O)c1cc(O)c2c(c1)C(=O)c1cc(O)cc(O)c1C2=O` (centres undefined): the inhibition result is “Dose-dependent effect”.
